We go through 26 molecules from ChEMBL document CHEMBL2157918, “Design and synthesis of 1H-1,2,3-triazoles derived from econazole as antitubercular agents” (Bioorg Med Chem Lett, 2012).

The subject of assay [1] is Vero. Briefly: Cytotoxicity against african green monkey Vero cells after 3 days by MTT assay. The note with it: Chlorocebus sabaeus, 72 h. The format is cell-based. In a few lines: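 Early-log-phase Vero cell suspension was exposed to serially diluted compounds (initially in DMSO) in RPMI 1640 for 3 days and read by MTT assay. Effect was normalized to DMSO-only wells and IC50 was calculated.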

In assay [2] the test system is Candida albicans. Briefly: Antifungal activity against Candida albicans ATCC 90027 after 48 hrs by broth microdilution method. The assay is classed as functional. The note with it: ATCC 90027, 48 h. In a few lines: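 Broth microdilution with two-fold compound dilutions in tryptic soy broth. C. albicans grown in the same medium was exposed for 48 h. Growth was visualized with Alamar Blue. MIC was taken as the lowest concentration that inhibited the Alamar Blue color change.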

The subject of assay [3] is Mycobacterium tuberculosis. Briefly: Antitubercular activity against Mycobacterium tuberculosis H37Rv expressing GFP after 7 days by reporter gene assay. The assay is classed as functional. The following applies: 168 h. A digest of the protocol: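 Compound dissolved in DMSO, two-fold dilutions in 7H9 broth; Mtb H37Rv-GFP grown in Middlebrook 7H9, inoculum 2 × 10⁵ CFU/mL, exposed 7 days. Fluorescence read; MIC = lowest concentration inhibiting fluorescence by 90% versus bacteria-only wells.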

Assay [4] in a line: Selectivity index, ratio of IC50 for african green monkey Vero cells to MIC90 for Mycobacterium tuberculosis H37Rv. The format is functional. A digest of the protocol: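 Vero cells in early log phase, in RPMI 1640, exposed to serial compound dilutions for 3 days; viability by MTT assay; effect normalized to DMSO-only wells, IC50 by curve fitting. SI = Vero IC50 over Mtb H37Rv-GFP MIC (90% fluorescence inhibition, 7-day 7H9 exposure, 2 × 10⁵ CFU/mL inoculum).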

The test system of assay [5] is Mycobacterium tuberculosis. Briefly: Ratio of econazole MIC90 to compound MIC90 for Mycobacterium tuberculosis H37Rv. The format is functional.

In brackets after ≈: the same amount, converted by molar mass.

In turn, `OCc1cn(CC(OCc2ccc(Cl)cc2)c2ccc(Cl)cc2Cl)nn1` (stereo not given) showed an IC50 in assay [1] of 19.8 µg/mL (≈ 48 µM). The molecule also yielded an MIC in assay [2] greater than 256 µg/mL. Moreover, the MIC90 in assay [3] is greater than 256 µg/mL.
Take `Clc1ccc(COC(Cn2cc(C3CCCCC3)nn2)c2ccc(Cl)cc2Cl)cc1` (stereo not given): in assay [1], the IC50 is greater than 12.5 µg/mL. The molecule further yielded an MIC in assay [2] greater than 256 µg/mL. The molecule further returned an MIC90 in assay [3] greater than 256 µg/mL.
With `CC(C)(C)c1cn(CC(OCc2ccc(Cl)cc2)c2ccc(Cl)cc2Cl)nn1` (stereo not given), the IC50 in assay [1] was greater than 25 µg/mL. In assay [2], this molecule had an MIC greater than 256 µg/mL. This molecule displayed an MIC90 in assay [3] greater than 256 µg/mL.
As for `Nc1cccc(-c2cn(CC(OCc3ccc(Cl)cc3)c3ccc(Cl)cc3Cl)nn2)c1` (stereo not given), in assay [1], the IC50 was greater than 50 µg/mL. In assay [2], this molecule returned an MIC greater than 256 µg/mL. For the same molecule, in assay [3], the MIC90 was greater than 256 µg/mL.
Regarding `Nc1ccc(-c2cn(CC(OCc3ccc(Cl)cc3)c3ccc(Cl)cc3Cl)nn2)cc1` (stereo not given), the IC50 in assay [1] was greater than 50 µg/mL. Moreover, the MIC in assay [2] is greater than 256 µg/mL. In assay [3], this molecule returned an MIC90 of 256 µg/mL (≈ 540 µM).
`Clc1ccc(COC(Cn2cc(-c3ccccn3)nn2)c2ccc(Cl)cc2Cl)cc1` (stereo not given) registered an IC50 in assay [1] greater than 50 µg/mL. This molecule also gave an MIC in assay [2] greater than 256 µg/mL. In assay [3], this molecule returned an MIC90 of 256 µg/mL (≈ 557 µM).
On to `OC(Cn1ccnn1)c1ccc(Cl)cc1Cl` (stereo not given), for which, in assay [1], the half-maximal inhibitory concentration (IC50) was greater than 200 µg/mL. This molecule also gave a minimal inhibitory concentration (MIC) in assay [2] greater than 256 µg/mL. In addition, in assay [3], the MIC90 was determined as 256 µg/mL (≈ 992 µM).
In the same order, the values of `OC(Cn1nnc2ccccc21)c1ccc(Cl)cc1Cl` (stereo not given) are greater than 100 µg/mL, greater than 256 µg/mL and greater than 256 µg/mL.
The matching figures for `Clc1ccc(COC(Cn2ccnn2)c2ccc(Cl)cc2Cl)cc1` (stereo not given): greater than 12.5 µg/mL, greater than 256 µg/mL and 64 µg/mL (≈ 167 µM).
`Clc1ccc(COC(Cn2nnc3ccccc32)c2ccc(Cl)cc2Cl)cc1` (stereo not given): the IC50 in assay [1] was greater than 12.5 µg/mL. This molecule had an MIC in assay [2] greater than 256 µg/mL. The molecule further registered an MIC90 in assay [3] of 128 µg/mL (≈ 296 µM).
Regarding `CCCCc1cn(CC(O)c2ccc(Cl)cc2Cl)nn1` (stereo not given), the “Selectivity Index” value in assay [4] came out at 1. The midpoint of inhibition in assay [1], the IC50, lay at 23.3 µg/mL (≈ 74.1 µM). Moreover, the MIC in assay [2] was greater than 256 µg/mL. Also, in assay [5], the Ratio came out at 2. This molecule displayed an MIC90 in assay [3] of 8 µg/mL (≈ 25.5 µM).
In assay [1], `OCCc1cn(CC(O)c2ccc(Cl)cc2Cl)nn1` (stereo not given) registered an IC50 of 274 µg/mL (≈ 907 µM). This molecule also yielded an MIC in assay [2] greater than 256 µg/mL. Also, in assay [3], the MIC90 worked out at 256 µg/mL (≈ 847 µM).
In assay [1], `OCc1cn(CC(O)c2ccc(Cl)cc2Cl)nn1` (stereo not given) showed an IC50 greater than 100 µg/mL. The same molecule had an MIC90 in assay [3] greater than 256 µg/mL.
Take `OC(Cn1cc(C2CCCCC2)nn1)c1ccc(Cl)cc1Cl` (stereo not given): in assay [4], the “Selectivity Index” value was determined as 1. Moreover, in assay [1], the midpoint of inhibition, the IC50, lay at 31.9 µg/mL (≈ 93.9 µM). For the same molecule, the MIC in assay [2] is greater than 256 µg/mL. The MIC90 in assay [3] was found to be 16 µg/mL (≈ 47 µM).
In assay [1], `CC(C)(C)c1cn(CC(O)c2ccc(Cl)cc2Cl)nn1` (stereo not given) yielded an IC50 of 33.9 µg/mL (≈ 108 µM). The same molecule had a minimal inhibitory concentration (MIC) in assay [2] of 256 µg/mL (≈ 815 µM). Moreover, the MIC90 in assay [3] came to 32 µg/mL (≈ 102 µM).
The molecule `Nc1cccc(-c2cn(CC(O)c3ccc(Cl)cc3Cl)nn2)c1` (stereo not given) had an IC50 in assay [1] of 26.8 µg/mL (≈ 76.7 µM). The molecule also displayed an MIC in assay [2] greater than 256 µg/mL. The molecule also gave an MIC90 in assay [3] of 32 µg/mL (≈ 91.6 µM).
Regarding `Nc1ccc(-c2cn(CC(O)c3ccc(Cl)cc3Cl)nn2)cc1` (stereo not given), the half-inhibitory concentration (IC50) in assay [1] was 33.9 µg/mL (≈ 97.2 µM). The molecule also came in with an MIC in assay [2] greater than 256 µg/mL. This molecule yielded an MIC90 in assay [3] of 32 µg/mL (≈ 91.6 µM).
For `OC(Cn1cc(-c2ccccn2)nn1)c1ccc(Cl)cc1Cl` (stereo not given), in assay [3], the MIC90 came to 32 µg/mL (≈ 95.5 µM).
In assay [1], `CCCCc1cn(CC(OCc2ccc(Cl)cc2)c2ccc(Cl)cc2Cl)nn1` (stereo not given) showed a concentration for half-maximal inhibition (IC50) of 10.6 µg/mL (≈ 24.2 µM). In assay [2], the MIC is greater than 256 µg/mL. The MIC90 in assay [3] came to 128 µg/mL (≈ 292 µM).
The matching figures for `CCCCc1cn(CC(OCc2ccc(OC(F)(F)F)cc2)c2ccc(Cl)cc2Cl)nn1` (stereo not given): 63.4 µg/mL (≈ 130 µM), greater than 256 µg/mL and greater than 256 µg/mL.
In the same order, the values of `CCCCc1cn(CC(OCc2ccc(F)cc2F)c2ccc(Cl)cc2Cl)nn1` (stereo not given) are 21 µg/mL (≈ 47.7 µM), greater than 256 µg/mL and greater than 256 µg/mL.
`OCCc1cn(CC(OCc2ccc(Cl)cc2)c2ccc(Cl)cc2Cl)nn1` (stereo not given) gave an IC50 in assay [1] of 24.3 µg/mL (≈ 57 µM). For the same molecule, in assay [2], the MIC is greater than 256 µg/mL. In assay [3], the MIC90 is greater than 256 µg/mL.
Take `OCCc1cn(CC(OCc2ccc(OC(F)(F)F)cc2)c2ccc(Cl)cc2Cl)nn1` (stereo not given): the MIC in assay [2] was greater than 64 µg/mL. This molecule registered an MIC90 in assay [3] greater than 64 µg/mL.
`OCCc1cn(CC(OCc2ccc(F)cc2F)c2ccc(Cl)cc2Cl)nn1` (stereo not given) came in with an IC50 in assay [1] of 33.7 µg/mL (≈ 78.6 µM). Also, the minimum inhibitory concentration (MIC) in assay [2] is greater than 256 µg/mL. The MIC90 in assay [3] worked out at 128 µg/mL (≈ 299 µM).
On to `Clc1ccc(COC(Cn2ccnc2)c2ccc(Cl)cc2Cl)cc1` (stereo not given) [ECONAZOLE], for which, in assay [4], the “Selectivity Index” value amounted to 1. This molecule gave an MIC in assay [2] of 16 µg/mL (≈ 41.9 µM). Besides, the MIC90 in assay [3] came to 16 µg/mL (≈ 41.9 µM).
`CO[C@H]1/C=C/O[C@@]2(C)Oc3c(C)c(O)c4c(O)c(c(/C=N/N5CCN(C)CC5)c(O)c4c3C2=O)NC(=O)/C(C)=C\C=C\[C@H](C)[C@H](O)[C@@H](C)[C@@H](O)[C@@H](C)[C@H](OC(C)=O)[C@@H]1C` [RIFAMPIN] registered an MIC90 in assay [3] of 0.0625 µg/mL (≈ 0.0759 µM).
